Test results from ChEMBL document CHEMBL4145483, “Quinoxaline derivatives as new inhibitors of coxsackievirus B5” (Eur J Med Chem, 2018).
In brackets after ≈: the same amount, converted by molar mass. Activity calls are given as the source filed them. No cut-off for these calls is given here.

Tests used:
[1] = test system: Coxsackievirus B5; assay: Antiviral activity against Coxsackievirus B5 Ohio-1 ATCC VR 29 infected in African green monkey Vero 76 cells after 3 days by plaque reduction assay; type: functional, organism-based; settings: Enterovirus B, Ohio-1 ATCC VR 29, Vero 76, 72 h
Outline: (§1)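 Plaque reduction in Vero-76 monolayers, with cytotoxicity measured in parallel on the same plate. EC50 is the concentration reducing plaque number by 50%, derived by linear regression. CC50 is the concentration reducing viability of mock-infected Vero-76 cells by 50%, by MTT. Selectivity index is CC50/EC50.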

[2] = test system: Human immunodeficiency virus 1; assay: Antiviral activity against HIV1 3B infected in human MT4 cells assessed as protection against virus-induced cytopathic effect after 3 to 4 days by MTT assay; type: functional, organism-based; settings: Human immunodeficiency virus 1, 3B
Outline: (§2)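 MT-4 cells in exponential growth are acutely infected with HIV-1 at m.o.i. 0.01 and exposed to serial compound dilutions. Viability is read by MTT after 3–4 days at 37 °C. EC50 is the concentration giving 50% protection from virus-induced cytopathogenicity, and CC50 is taken from mock-infected MT-4 cells. Both are fitted by linear regression, and the selectivity index is CC50/EC50.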

[3] = test system: Human orthopneumovirus; assay: Antiviral activity against Human respiratory syncytial virus A2 ATCC VR 1540 infected in African green monkey Vero 76 cells after 5 days by plaque reduction assay; type: functional, organism-based; settings: ATCC VR 1540, Vero 76, 120 h; outline: as §1
[4] = test system: Mammalian orthoreovirus 1; assay: Antiviral activity against Reovirus 1 3651 ATCC VR-214 infected in golden hamster BHK21 cells assessed as protection against virus-induced cytopathic effect after 3 to 4 days by MTT assay; type: functional, organism-based; settings: Mammalian orthoreovirus 1, 3651 ATCC VR-214, BHK-21
Outline: (§3)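 Cytopathic-effect protection assay. MDBK (BVDV) or BHK (Reo-1) cells are infected in the presence of serial compound dilutions. After 3 or 4 days at 37 °C, viability is read by MTT. EC50 is the concentration giving 50% protection from virus-induced cytopathogenicity, derived by linear regression.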

[5] = test system: Bovine viral diarrhea virus 1; assay: Antiviral activity against BVDV NADL ATCC VR-534 infected in MDBK cells assessed as protection against virus-induced cytopathic effect after 3 to 4 days by MTT assay; type: functional, organism-based, Bovine viral diarrhea virus 1-NADL; settings: Bovine viral diarrhea virus isolates and strains, ATCC VR-534, MDBK; outline: as §3
[6] = Cytotoxicity against African green monkey Vero 76 cells assessed as reduction in cell viability after 48 to 96 hrs by MTT assay; type: cell-based; settings: chlorocebus sabaeus
Outline: (§4)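 Cells are grown in medium with serum: MT-4 at 4×10^5 cells/ml in RPMI-1640 with 10% FBS; MDBK at 6×10^5 in MEM-E with 10% horse serum; BHK at 1×10^6 in MEM-E with 10% FBS; Vero-76 at 4×10^5 in D-MEM with 10% FBS. Serial dilutions are added at 37 °C, 5% CO2, and viability is read by MTT after 48–96 h. CC50 comes from linear regression. For MDBK, selectivity index is CC50/BVDV EC50.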

[7] = test system: Human alphaherpesvirus 1; assay: Antiviral activity against HSV1 KOS ATCC VR 1493 infected in African green monkey Vero 76 cells after 3 days by plaque reduction assay; type: functional, organism-based; settings: Human alphaherpesvirus 1, KOS ATCC VR1493, Vero 76, 72 h; outline: as §1
[8] = test system: Yellow fever virus; assay: Antiviral activity against Yellow fever virus 17D infected in golden hamster BHK21 cells assessed as protection against virus-induced cytopathic effect after 3 to 4 days by MTT assay; type: functional, organism-based; settings: BHK-21
[9] = test system: Vesicular stomatitis Indiana virus; assay: Antiviral activity against Vesicular stomatitis virus Indiana ATCC VR 1540 infected in African green monkey Vero 76 cells after 3 days by plaque reduction assay; type: functional, organism-based; settings: ATCC VR 1540, Vero 76, 72 h
[10] = Cytotoxicity against golden hamster BHK21 cells assessed as reduction in cell viability after 48 to 96 hrs by MTT assay; type: cell-based, Mesocricetus auratus, BHK-21; outline: as §4
[11] = Cytotoxicity against MDBK cells assessed as reduction in cell viability after 48 to 96 hrs by MTT assay; type: cell-based, Bos taurus; settings: cattle; outline: as §4
[12] = Cytotoxicity against human MT4 cells assessed as reduction in cell viability after 48 to 96 hrs by MTT assay; type: cell-based; outline: as §4
[13] = test system: Vaccinia virus; assay: Antiviral activity against Vaccinia virus Lister ATCC VR 1549 infected in African green monkey Vero 76 cells after 3 days by plaque reduction assay; type: functional, organism-based; settings: Orthopoxvirus vaccinia, ATCC VR 1549, Vero 76, 72 h
[14] = test system: Human poliovirus 1 strain Sabin; assay: Antiviral activity against Poliovirus 1 Sabin ATCC VR 1562 infected in African green monkey Vero 76 cells after 2 days by plaque reduction assay; type: functional, organism-based; settings: Enterovirus C, ATCC VR 1562, Vero 76, 48 h
[15] = Selectivity index, ratio of CC50 for human MT4 cells to EC50 for HIV1 3B; type: toxicity; settings: read-out: Ratio CC50/EC50; outline: as §2
[16] = Selectivity index, ratio of CC50 for African green monkey Vero 76 cells to EC50 for Coxsackievirus B5 Ohio-1 ATCC VR-29; type: toxicity; settings: read-out: Ratio CC50/EC50; outline: as §1
[17] = test system: Human immunodeficiency virus 1; assay: Antiviral activity against HIV1 3B infected in human MT4 cells assessed as inhibition of viral replication by MTT assay; type: functional, organism-based; settings: Human immunodeficiency virus 1, 3B; outline: as §2
[18] = test system: Coxsackievirus B5; assay: Antiviral activity against Coxsackievirus B5 Ohio-1 ATCC VR 29 infected in African green monkey Vero 76 cells assessed as reduction in viral titre at 1 uM treated simultaneously with viral infection and subsequent compound washout after 2 hrs by plaque assay; type: functional, organism-based
Outline: (§5)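 Time of addition. Confluent Vero-76 monolayers are infected with CV-B5 at m.o.i. 0.3. Compound at 1 μM is given at −2 to 0 h then removed, at 0 h then removed or kept, or at 2, 4, 6, 8 or 12 h post infection. After 3 days, monolayers are collected and titred by plaque assay, in two independent experiments each done in duplicate.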

[19] = test system: Coxsackievirus B5; assay: Antiviral activity against Coxsackievirus B5 Ohio-1 ATCC VR 29 infected in African green monkey Vero 76 cells assessed as reduction in viral titre at 1 uM treated simultaneously with viral infection by plaque assay; type: functional, organism-based; outline: as §5
[20] = test system: Coxsackievirus B5; assay: Antiviral activity against Coxsackievirus B5 Ohio-1 ATCC VR 29 infected in African green monkey Vero 76 cells assessed as reduction in viral replication at 1 uM measured up to 2 hrs post infection by plaque assay; type: functional, organism-based; outline: as §5
[21] = test system: Coxsackievirus B5; assay: Antiviral activity against Coxsackievirus B5 Ohio-1 ATCC VR 29 infected in African green monkey Vero 76 cells assessed as reduction in viral replication at 1 uM measured at 4 to 12 hrs post infection by plaque assay; type: functional, organism-based; outline: as §5
[22] = test system: Coxsackievirus B5; assay: Antiviral activity against Coxsackievirus B5 Ohio-1 ATCC VR 29 infected in African green monkey Vero 76 cells assessed as reduction in viral titre incubated for 60 mins at 4 degC measured after 24 hrs by plaque assay; type: functional, organism-based
Outline: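 Adsorption assay. Vero-76 cells are infected with CV-B5 (m.o.i. 0.1) with or without compound for 60 min at 4 °C. Unbound virus is removed, cells are washed twice with PBS and overlaid with MEM containing 1% methylcellulose. Plaques are counted after 24 h at 37 °C.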

[23] = test system: Coxsackievirus B5; assay: Antiviral activity against Coxsackievirus B5 Ohio-1 ATCC VR 29 infected in African green monkey Vero 76 cells assessed as reduction in viral infectivity at 4 to 20 uM after 1 hr by plaque assay; type: functional, organism-based
Outline: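 Virucidal test. A CV-B5 suspension (5×10^5 PFU/ml) is incubated with 4 or 20 μM compound, or without, for 1 h at 37 °C. Residual infectivity is then measured by plaque assay on Vero-76 cells.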

[24] = test system: Coxsackievirus B5; assay: Antiviral activity against Coxsackievirus B5 Ohio-1 ATCC VR 29 infected in African green monkey Vero 76 cells assessed as reduction in viral yield after 72 hrs by plaque reduction assay; type: functional, organism-based
[25] = test system: Coxsackievirus B5; assay: Antiviral activity against Coxsackievirus B5 Ohio-1 ATCC VR 29 infected in African green monkey Vero 76 cells assessed as reduction in viral titre at 1 uM preincubated for 2 hrs followed by viral infection and subsequent compound washout at 2 hrs post infection by plaque assay; type: functional, organism-based; outline: as §5
[26] = Selectivity index, ratio of CC50 for MDBK cells to EC50 for BVDV NADL ATCC VR-534; type: toxicity; settings: cattle, read-out: Ratio CC50/EC50; outline: as §4

Row | SMILES | EC50 [1] [µM] | EC50 [2] [µM] | EC50 [3] [µM] | EC50 [4] [µM] | EC50 [5] [µM] | CC50 [6] [µM] | EC50 [7] [µM] | EC50 [8] [µM] | EC50 [9] [µM] | CC50 [10] [µM] | CC50 [11] [µM] | CC50 [12] [µM] | EC50 [13] [µM] | EC50 [14] [µM] | selectivity ratio [16] | further results
1 | COc1nc2ccc(CSc3ccc(Cl)c(Cl)c3)cc2nc1OC | > 75 | > 48 | > 75 | > 80 | > 100 | 75 | > 75 | > 80 | > 75 | 80 | > 100 | 48 | > 75 | > 75 | – | –
2 | COc1nc2ccc(CSc3ccc4ccccc4c3)cc2nc1OC | > 100 | 36 | > 100 | > 100 | > 100 | > 100 | > 100 | > 100 | > 100 | > 100 | > 100 | > 100 | > 100 | > 100 | – | selectivity ratio [15]: 2.7
3 | CCOC(=O)CC[C@H](NC(=O)c1ccccc1SCc1ccc2nc(OC)c(OC)nc2c1)C(=O)OCC | > 100 | > 60 | > 100 | > 100 | > 100 | > 100 | > 100 | > 100 | > 100 | > 100 | > 100 | 60 | > 100 | > 100 | – | –
4 | CCOC(=O)c1ccc(SCc2ccc3nc(OC)c(OC)nc3c2)nc1 | 0.3 | > 100 | > 100 | > 100 | > 100 | > 100 | > 100 | > 100 | > 100 | > 100 | > 100 | > 100 | > 100 | > 100 | > 333 | –
5 | C=CCCCOc1cnc2cc(C)c(C)cc2n1 | – | – | – | – | – | – | – | – | – | – | – | – | – | – | – | IC50 [17]: 0.22 mg/L (≈ 0.908 µM)
6 | CCOC(=O)c1ccc(SCc2ccc3nc(OC)c(OC)nc3c2)cc1 | 0.09 | > 100 | > 100 | > 100 | > 100 | > 100 | > 100 | > 100 | > 100 | > 100 | > 100 | > 100 | > 100 | > 100 | > 1110 | Activity [18]: inactive; Activity [19]: Active; Activity [20]: Active; Activity [21]: inactive; Activity [22]: inactive; Activity [23]: inactive; Activity [24]: Dose-dependent effect; Activity [25]: inactive
7 | COc1nc2ccc(CSc3ccc(C(=O)O)cn3)cc2nc1OC | 3.8 | > 100 | > 90 | > 100 | > 100 | 90 | > 90 | > 100 | > 90 | > 100 | > 100 | > 100 | > 90 | > 90 | 23 | –
8 | COc1nc2ccc(CSc3ccc(C(=O)O)cc3)cc2nc1OC | 0.06 | > 68 | > 65 | > 65 | > 100 | 65 | > 65 | > 65 | > 65 | 65 | > 100 | 68 | > 65 | > 65 | 1080 | –
9 | C[C@@]1(O)[C@H](O)[C@@H](CO)O[C@H]1n1cnc2c(=O)[nH]c(N)nc21 [2'-B-METHYL-GUANOSINE] | – | – | – | 1.9 | 1.1 | – | – | 1.9 | – | > 100 | > 100 | – | – | – | – | –
10 | CCOC(=O)CC[C@H](NC(=O)c1ccc(SCc2ccc3nc(OC)c(OC)nc3c2)nc1)C(=O)OCC | 56 | > 19 | > 100 | > 85 | 10 | > 100 | > 100 | > 85 | > 100 | 85 | > 100 | 19 | > 100 | > 100 | > 1.7 | selectivity ratio [26]: > 10
11 | Cc1cc(CCCOc2c(C)cc(-c3noc(C(F)(F)F)n3)cc2C)on1 [PLECONARIL] | 0.005 | – | – | – | – | > 100 | – | – | – | – | – | – | – | – | – | –
12 | COc1nc2ccc(CSc3ccccn3)cc2nc1OC | > 100 | > 28 | > 100 | > 100 | > 100 | > 100 | > 100 | > 100 | > 100 | > 100 | > 100 | 28 | > 100 | > 100 | – | –
